Measurements as given in ChEMBL document CHEMBL1275344, “Synthesis and antimalarial assessment of a new series of orally active amino-functionalized spiro 1,2,4-trioxanes” (J Med Chem, 2010).
Activity calls are given as the source filed them. No cut-off for these calls is given here.

Experiments:
[1] = test system: Plasmodium yoelii nigeriensis; assay: Antimalarial activity against multidrug-resistant Plasmodium yoelii nigeriensis infected in Swiss mice (Mus musculus) assessed as suppression of parasitaemia at 96 mg/kg, perorally for 4 days relative to control; assay type: functional; conditions: route oral
Method in brief: (§1)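 Swiss mice of either sex (20 ± 2 g) infected intraperitoneally with 1 × 10⁶ MDR P. yoelii nigeriensis parasites on day 0. Five mice per dose group, given oral doses in groundnut oil, twice daily on days 0–3. Parasitaemia read from day-4 thin blood smears. Suppression = [(C − T)/C] × 100, with C and T the control and treated parasitaemia. 100% means no parasites seen in 50 oil-immersion fields.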

[2] = test system: Plasmodium yoelii nigeriensis; assay: Antimalarial activity against multidrug-resistant Plasmodium yoelii nigeriensis infected in Swiss mice (Mus musculus) assessed as suppression of parasitaemia at 48 mg/kg, peroral for 4 days relative to control; assay type: functional; conditions: route oral; method in brief: as §1
[3] = test system: Plasmodium yoelii nigeriensis; assay: Antimalarial activity against multidrug-resistant Plasmodium yoelii nigeriensis infected in Swiss mice (Mus musculus) assessed as curated mice (Mus musculus) at 96 mg/kg, peroral for 4 days; assay type: functional, organism-based; parameters: dose 96 mg/kg
Method in brief: (§2)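 Swiss mice of either sex (20 ± 2 g) inoculated intraperitoneally with 1 × 10⁶ MDR P. yoelii nigeriensis parasites on day 0. Five mice per dose group, dosed orally in groundnut oil (0.1 mL), in two divided doses daily from day 0 to 3. Thin blood smears read on day 4, then twice weekly to day 28. Mice without patent infection by day 28 counted as cured. β-Arteether was the positive control.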

[4] = Lipophilicity, log P of the compound; assay type: physicochemical; conditions: octanol/water
[5] = test system: Plasmodium yoelii nigeriensis; assay: Antimalarial activity against multidrug-resistant Plasmodium yoelii nigeriensis infected in Swiss mice (Mus musculus) assessed as curated mice (Mus musculus) at 48 mg/kg, peroral for 4 days; assay type: functional, organism-based; parameters: dose 48 mg/kg; method in brief: as §2
[6] = test system: Plasmodium yoelii nigeriensis; assay: Antimalarial activity against multidrug-resistant Plasmodium yoelii nigeriensis infected in Swiss mice (Mus musculus) assessed as curated mice (Mus musculus) at 24 mg/kg, peroral for 4 days; assay type: functional, organism-based; parameters: dose 24 mg/kg; method in brief: as §2
[7] = test system: Plasmodium yoelii nigeriensis; assay: Antimalarial activity against multidrug-resistant Plasmodium yoelii nigeriensis infected in Swiss mice (Mus musculus) assessed as curated mice (Mus musculus) at 12 mg/kg, peroral for 4 days; assay type: functional, organism-based; parameters: dose 12 mg/kg; method in brief: as §2
[8] = test system: Plasmodium yoelii nigeriensis; assay: Antimalarial activity against multidrug-resistant Plasmodium yoelii nigeriensis infected in Swiss mice (Mus musculus) assessed as suppression of parasitaemia at 24 mg/kg, peroral for 4 days relative to control; assay type: functional; conditions: route oral; method in brief: as §1
[9] = test system: Plasmodium yoelii nigeriensis; assay: Antimalarial activity against multidrug-resistant Plasmodium yoelii nigeriensis infected in Swiss mice (Mus musculus) assessed as suppression of parasitaemia at 12 mg/kg, peroral for 4 days relative to control; assay type: functional; conditions: route oral; method in brief: as §1

SMILES	Activity [1] [%]	Activity [2] [%]	Activity [3]	logP [4]	Activity [5]	Activity [6]	Activity [7]	Activity [8] [%]	Activity [9] [%]	Activity ([9]; 12 mg/kg) [%]
C=C(c1ccc2ccc3ccccc3c2c1)C1CCC2(CC1)COC(Nc1ccc(F)cc1)OO2 (stereo not given)	100	100	Active	6.74	–	–	–	–	–	–
C=C(c1cccc2ccccc12)C1CCC2(CC1)COC(Nc1cccc(C(F)(F)F)c1)OO2 (stereo not given)	100	100	Active	6.51	–	–	–	–	–	–
C=C(c1cccc2ccccc12)C1CCC2(CC1)COC(Nc1ccc(F)cc1)OO2 (stereo not given)	100	100	Active	5.75	–	–	–	–	–	–
C=C(c1ccc2ccc3ccccc3c2c1)C1CCC2(CC1)COC(Nc1ccc(OC)cc1)OO2 (stereo not given)	100	100	Active	6.46	–	–	–	–	–	–
C=C(c1cccc2ccccc12)C1CCC2(CC1)COC(Nc1ccc(OC)cc1)OO2 (stereo not given)	100	100	Active	5.46	–	–	–	–	–	–
C=C(c1ccc2ccc3ccccc3c2c1)C1CCC2(CC1)COC(Nc1ccccc1-c1ccccc1)OO2 (stereo not given)	100	74.36	Active	8.26	inactive	–	–	–	–	–
C=C(c1ccc2c(c1)Cc1ccccc1-2)C1CCC2(CC1)COC(Nc1ccc(C(F)(F)F)cc1)OO2 (stereo not given)	100	100	Active	7.25	–	–	–	–	–	–
C=C(c1ccc2ccc3ccccc3c2c1)C1CCC2(CC1)COC(Nc1cccc(C(F)(F)F)c1)OO2 (stereo not given)	100	100	Active	7.51	inactive	–	–	–	–	–
C=C(c1cccc2ccccc12)C1CCC2(CC1)COC(Nc1ccc(C(F)(F)F)cc1)OO2 (stereo not given)	100	100	Active	6.51	–	–	–	–	–	–
C=C(c1ccc2c(c1)Cc1ccccc1-2)C1CCC2(CC1)COC(Nc1cc(Cl)cc(Cl)c1)OO2 (stereo not given)	100	–	inactive	7.44	–	–	–	–	–	–
C=C(c1ccc2c(c1)Cc1ccccc1-2)C1CCC2(CC1)COC(Nc1ccccc1-c1ccccc1)OO2 (stereo not given)	100	–	inactive	8	–	–	–	–	–	–
C=C(c1ccc2c(c1)Cc1ccccc1-2)C1CCC2(CC1)COC(Nc1ccc(F)cc1)OO2 (stereo not given)	100	100	Active	6.48	–	–	–	–	–	–
C=C(c1cccc2ccccc12)C1CCC2(CC1)COC(Nc1ccccc1)OO2 (stereo not given)	100	100	Active	5.59	–	–	–	–	–	–
C=C(c1ccc2ccccc2c1)C1CCC2(CC1)COC(Nc1ccc(C(F)(F)F)cc1)OO2 (single isomer, unassigned; less polar) [listing 1 of 2 here]	–	–	Active	–	Active	Active	inactive	–	–	–
C=C(c1cccc2ccccc12)C1CCC2(CC1)COC(Nc1ccc(Cl)cc1)OO2 (stereo not given)	100	100	–	6.15	–	–	–	–	–	–
C=C(c1ccc2ccccc2c1)C1CCC2(CC1)COC(Nc1ccc(Cl)cc1)OO2 (stereo not given)	100	100	Active	6.15	Active	inactive	inactive	100	60	–
C=C(c1ccc2ccccc2c1)C1CCC2(CC1)COC(Nc1ccc(F)cc1)OO2 (stereo not given)	100	100	Active	5.75	–	–	–	100	–	–
C=C(c1ccc2ccccc2c1)C1CCC2(CC1)COC(Nc1ccc(C)cc1)OO2 (stereo not given)	100	100	Active	6.08	–	–	–	–	–	–
C=C(c1ccc2ccccc2c1)C1CCC2(CC1)COC(Nc1ccc(C(F)(F)F)cc1)OO2 (single isomer, unassigned; more polar) [listing 1 of 2 here]	–	–	–	–	–	–	–	–	–	100
C=C(c1ccc2ccc3ccccc3c2c1)C1CCC2(CC1)COC(Nc1ccccc1)OO2 (stereo not given)	100	100	Active	6.59	–	–	–	100	–	–

SMILES	Activity [1] [%]	Activity [2] [%]	Activity [3]	logP [4]	Activity [5]	Activity [6]	Activity [7]	Activity [8] [%]	Activity [9] [%]	Activity ([9]; 12 mg/kg) [%]
C=C(c1cccc2ccccc12)C1CCC2(CC1)COC(Nc1cc(Cl)cc(Cl)c1)OO2 (stereo not given)	100	100	Active	6.71	–	–	–	–	–	–
C=C(c1ccc2ccc3ccccc3c2c1)C1CCC2(CC1)COC(Nc1cc(Cl)cc(Cl)c1)OO2 (stereo not given)	100	62.5	Active	7.7	–	–	–	–	–	–
C=C(c1ccc2ccccc2c1)C1CCC2(CC1)COC(Nc1ccc(C(F)(F)F)cc1)OO2 (single isomer, unassigned; more polar) [listing 2 of 2 here]	–	–	Active	–	Active	Active	–	–	–	–
C=C(c1cccc2ccccc12)C1CCC2(CC1)COC(Nc1ccc(C)cc1)OO2 (stereo not given)	100	100	–	6.08	–	–	–	–	–	–
C=C(c1ccc2ccc3ccccc3c2c1)C1CCC2(CC1)COC(Nc1ccc(C)cc1)OO2 (stereo not given)	100	100	Active	7.07	Active	–	–	100	–	–
C=C(c1ccc2ccccc2c1)C1CCC2(CC1)COC(Nc1ccccc1-c1ccccc1)OO2 (stereo not given)	100	100	Active	7.26	–	–	–	–	–	–
C=C(c1ccc2c(c1)Cc1ccccc1-2)C1CCC2(CC1)COC(Nc1ccc(C)cc1)OO2 (stereo not given)	100	100	Active	6.81	–	–	–	–	–	–
C=C(c1ccc2ccccc2c1)C1CCC2(CC1)COC(Nc1ccc(OC)cc1)OO2 (stereo not given)	100	100	Active	5.46	–	–	–	–	–	–
C=C(c1cccc2ccccc12)C1CCC2(CC1)COC(Nc1ccccc1-c1ccccc1)OO2 (stereo not given)	100	100	Active	7.26	–	–	–	–	–	–
C=C(c1ccc2c(c1)Cc1ccccc1-2)C1CCC2(CC1)COC(Nc1ccc(Cl)cc1)OO2 (stereo not given)	100	–	Active	6.88	–	–	–	–	–	–
C=C(c1ccc2ccc3ccccc3c2c1)C1CCC2(CC1)COC(Nc1ccc(C(F)(F)F)cc1)OO2 (stereo not given)	100	82.22	Active	7.51	inactive	–	–	–	–	–
C=C(c1ccc2ccccc2c1)C1CCC2(CC1)COC(Nc1cccc(C(F)(F)F)c1)OO2 (stereo not given)	100	100	Active	6.51	–	–	–	–	–	–
C=C(c1ccc2c(c1)Cc1ccccc1-2)C1CCC2(CC1)COC(Nc1cccc(C(F)(F)F)c1)OO2 (stereo not given)	100	100	Active	7.25	inactive	–	–	–	–	–
C=C(c1ccc2ccccc2c1)C1CCC2(CC1)COC(Nc1cc(Cl)cc(Cl)c1)OO2 (stereo not given)	100	100	Active	6.71	–	–	–	–	–	–
C=C(c1ccc2ccccc2c1)C1CCC2(CC1)COC(Nc1ccccc1)OO2 (stereo not given)	100	100	Active	5.59	–	–	–	–	–	–
C=C(c1ccc2ccc3ccccc3c2c1)C1CCC2(CC1)COC(Nc1ccc(Cl)cc1)OO2 (stereo not given)	100	76.9	Active	7.14	–	–	–	–	–	–
C=C(c1ccc2ccccc2c1)C1CCC2(CC1)COC(Nc1ccc(C(F)(F)F)cc1)OO2 (single isomer, unassigned; less polar) [listing 2 of 2 here]	100	100	–	6.51	–	–	–	100	–	6.25
C=C(c1ccc2c(c1)Cc1ccccc1-2)C1CCC2(CC1)COC(Nc1ccc(OC)cc1)OO2 (stereo not given)	100	100	Active	6.2	inactive	–	–	–	–	–
C=C(c1ccc2c(c1)Cc1ccccc1-2)C1CCC2(CC1)COC(Nc1ccccc1)OO2 (stereo not given)	100	100	Active	6.33	–	–	–	–	–	–
CCO[C@H]1O[C@@H]2O[C@@]3(C)CC[C@H]4[C@H](C)CC[C@@H]([C@H]1C)[C@@]24OO3 [ARTEMOTIL]	–	100	–	–	Active	–	–	100	–	–
